Assay results reported in ChEMBL document CHEMBL1124186, “Synthesis and evaluation of tylosin-related macrolides modified at the aldehyde function: a new series of orally effective antibiotics” (1988).
Converted amounts (≈) assume the structure as drawn.

Key:
[1] = tested on: Staphylococcus epidermidis; assay: In vitro antimicrobial activity against aerobic bacteria Streptococcus epi 222; format: functional
Eikenella corrodens = assay: In vitro antimicrobial activity against anaerobic bacteria bacteroides corrodens 1874; format: functional
Phocaeicola vulgatus = assay: In vitro antimicrobial activity against anaerobic bacteria bacteroides vulgatus 1211; format: functional
Streptococcus [2] = assay: In vitro antimicrobial activity against aerobic bacteria Streptococcus D 9960; format: functional
Collinsella aerofaciens = assay: In vitro antimicrobial activity against anaerobic bacteria aerofaciens 1235; format: functional
Bacteroides fragilis [3] = assay: In vitro antimicrobial activity against anaerobic bacteria bacteroides fragilis 1877; format: functional
Streptococcus pyogenes [4] = assay: In vivo effective dose against experimental infections in rodent caused by Streptococcus pyogenes C203 when administered orally; format: functional; conditions: po
Streptococcus pyogenes [5] = assay: In vitro antimicrobial activity against Streptococcus pyogenes C203; format: functional
Anaerococcus prevotii = assay: In vitro antimicrobial activity against anaerobic bacteria peptococcus prevoti 1281; format: functional
Streptococcus [6] = assay: In vitro antimicrobial activity against aerobic bacteria Streptococcus D 2041; format: functional
Staphylococcus aureus [7] = assay: In vitro antimicrobial activity against aerobic bacteria Staphylococcus aureus 513E; format: functional
Streptococcus pyogenes [8] = assay: Effective dose against Streptococcus pyogenes C203 when administered sc; format: functional
In short: (§1)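 Mouse protection test: infected mice were dosed twice, at 1 and 5 h postinfection, either subcutaneously or orally. […] The result is expressed as ED50 in mg/kg × 2.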

[9] = tested on: Prevotella melaninogenica; assay: In vitro antimicrobial activity against anaerobic bacteria bacteroides melaninogenicus 1856,; format: functional
[10] = tested on: Peptoniphilus asaccharolyticus; assay: In vitro antimicrobial activity against anaerobic bacteria peptococcus asaccharolyticus 1302; format: functional
Staphylococcus aureus [11] = assay: In vitro antimicrobial activity against aerobic bacteria Staphylococcus aureus V140,; format: functional
Bacteroides fragilis [12] = assay: In vitro antimicrobial activity against anaerobic bacteria bacteroides fragilis 111; format: functional
Cutibacterium acnes = assay: In vitro antimicrobial activity against anaerobic bacteria propionibacterium acnes 79; format: functional
Streptococcus [13] = assay: In vitro antimicrobial activity against aerobic bacteria Streptococcus B 5; format: functional
Streptococcus [14] = assay: In vitro antimicrobial activity against aerobic bacteria Streptococcus G Kruder; format: functional; conditions: Streptococcus; read-out: MIC
Streptococcus viridans = assay: In vitro antimicrobial activity against aerobic bacteria Streptococcus viridans 9943; format: functional
Streptococcus sanguinis = assay: In vitro antimicrobial activity against aerobic bacteria Streptococcus sanguis MX132; format: functional
[15] = tested on: Fusobacterium necrophorum; assay: In vitro antimicrobial activity against anaerobic bacteria usobacterium necrophorum 6054A; format: functional
[16] = In vitro antimicrobial activity against anaerobic bacteria peptostreptococcus intermedius 1264; format: functional
Haemophilus influenzae [17] = assay: In vitro antimicrobial activity against aerobic bacteria Haemophilus influenzae 465; format: functional
Streptococcus pneumoniae [18] = assay: In vitro antimicrobial activity against aerobic bacteria Streptococcus pneumoniae B1-438; format: functional, streptococcus pneum
Staphylococcus aureus [19] = assay: In vitro antimicrobial activity against aerobic bacteria Staphylococcus aureus V41; format: functional
Clostridioides difficile = assay: In vitro antimicrobial activity against anaerobic bacteria Clostridium difficile 2994; format: functional
Streptococcus [20] = assay: In vitro antimicrobial activity against aerobic bacteria Streptococcus C 24; format: functional
[21] = tested on: Peptostreptococcus anaerobius; assay: In vitro antimicrobial activity against anaerobic bacteria eubacterium peptostreptococcus anaerobius 1428,; format: functional
Clostridium septicum = assay: In vitro antimicrobial activity against anaerobic bacteria clostridium septicum 1128; format: functional
Staphylococcus aureus [22] = assay: In vitro antimicrobial activity against aerobic bacteria Staphylococcus aureus X400; format: functional
[23] = tested on: Staphylococcus epidermidis; assay: In vitro antimicrobial activity against aerobic bacteria Streptococcus epi 270; format: functional
Haemophilus influenzae [24] = assay: In vitro antimicrobial activity against aerobic bacteria Haemophilus influenzae 76; format: functional
Streptococcus pneumoniae [25] = assay: In vitro antimicrobial activity against Streptococcus pneumoniae; format: functional
Haemophilus influenzae [26] = assay: In vitro antimicrobial activity against aerobic bacteria Haemophilus influenzae MX366,; format: functional
Clostridium perfringens = assay: In vitro antimicrobial activity against anaerobic bacteria clostridium perfringens 81,; format: functional
Staphylococcus aureus [27] = assay: In vitro antimicrobial activity against Staphylococcus aureus X1; format: functional
Streptococcus pyogenes [28] = assay: Effective dose against Streptococcus pyogenes administered orally; format: functional; conditions: po; in short: as §1
Enterococcus faecium = assay: In vitro antimicrobial activity against Streptococcus faecium X66; format: functional, streptococcus fae-cium
Streptococcus pyogenes [29] = assay: In vivo effective dose against experimental infections in rodent caused by Streptococcus pyogenes C203 when administered sc; format: functional
[30] = tested on: Bacteroides thetaiotaomicron; assay: In vitro antimicrobial activity against anaerobic bacteria bacteroides thetaiotaomicron 1438; format: functional
Fusobacterium = assay: In vitro antimicrobial activity against anaerobic bacteria fusobacterium symbiosum 1470; format: functional
Streptococcus [31] = assay: In vitro antimicrobial activity against aerobic bacteria Streptococcus D 8043; format: functional
[32] = tested on: Prevotella melaninogenica; assay: In vitro antimicrobial activity against anaerobic bacteria bacteroides melaninogenicus 2736; format: functional
Haemophilus influenzae [33] = assay: In vitro antimicrobial activity against Haemophilus influenzae.; format: functional
Chlamydia trachomatis = assay: In vitro antimicrobial activity against chlamydia trachomatis.; format: functional
Staphylococcus aureus [34] = assay: In vitro antimicrobial activity against aerobic bacteria Staphylococcus aureus V135; format: functional
Bacteroides fragilis [35] = assay: In vitro antimicrobial activity against anaerobic bacteria bacteroides fragilis 1936B,; format: functional
Streptococcus pyogenes [36] = assay: Antimicrobial activity against Streptococcus pyogenes C203; format: functional
Streptococcus [37] = assay: In vitro antimicrobial activity against aerobic bacteria Streptococcus B 8; format: functional
[38] = tested on: Staphylococcus epidermidis; assay: In vitro antimicrobial activity against Staphylococcus epidermidis EPI1; format: functional
[39] = tested on: Haemophilus parainfluenzae; assay: In vitro antimicrobial activity against aerobic bacteria Haemophilus parainfluenzae 9796; format: functional

CC[C@H]1OC(=O)C[C@@H](O)[C@H](C)[C@@H](O[C@@H]2O[C@H](C)[C@@H](O[C@H]3C[C@@](C)(O)[C@@H](O)[C@H](C)O3)[C@H](N(C)C)[C@H]2O)[C@@H](CC=O)C[C@@H](C)C(=O)/C=C/C(C)=C/[C@@H]1CO[C@@H]1O[C@H](C)[C@@H](O)[C@@H](OC)[C@H]1OC [TYLOSIN] gave an MIC [1] of 0.25 µg/mL (≈ 0.273 µM), an MIC (Eikenella corrodens) of 1 µg/mL (≈ 1.09 µM) and an MIC (Phocaeicola vulgatus) of 1 µg/mL (≈ 1.09 µM). For the same compound, the MIC (Streptococcus [2]) was 1 µg/mL (≈ 1.09 µM), the MIC (Collinsella aerofaciens) was 0.12 µg/mL (≈ 0.131 µM) and the MIC (Bacteroides fragilis [3]) was 1 µg/mL (≈ 1.09 µM). For the same compound, the ED50 (Streptococcus pyogenes [4]) was 42 mg/kg, the MIC (Streptococcus pyogenes [5]) was 0.25 µg/mL (≈ 0.273 µM) and the MIC (Anaerococcus prevotii) was 8 µg/mL (≈ 8.73 µM). The MIC (Streptococcus [6]) was 1 µg/mL (≈ 1.09 µM), the MIC (Staphylococcus aureus [7]) was 1 µg/mL (≈ 1.09 µM) and the ED50 (Streptococcus pyogenes [8]) was 0.5 mg/kg. The MIC [9] was 0.25 µg/mL (≈ 0.273 µM), the MIC [10] was 0.06 µg/mL (≈ 0.0655 µM) and the MIC (Staphylococcus aureus [11]) was 1 µg/mL (≈ 1.09 µM). For the same compound, the MIC (Bacteroides fragilis [12]) was 0.5 µg/mL (≈ 0.546 µM), the MIC (Cutibacterium acnes) was 0.5 µg/mL (≈ 0.546 µM) and the MIC (Streptococcus [13]) was 1 µg/mL (≈ 1.09 µM). It also gave an MIC (Streptococcus [14]) of 0.25 µg/mL (≈ 0.273 µM), an MIC (Streptococcus viridans) greater than 128 µg/mL and an MIC (Streptococcus sanguinis) of 0.5 µg/mL (≈ 0.546 µM). The MIC [15] was 0.5 µg/mL (≈ 0.546 µM), the MIC [16] was 0.5 µg/mL (≈ 0.546 µM) and the MIC (Haemophilus influenzae [17]) was 32 µg/mL (≈ 34.9 µM). The MIC (Streptococcus pneumoniae [18]) was greater than 128 µg/mL, the MIC (Staphylococcus aureus [19]) was 1 µg/mL (≈ 1.09 µM) and the MIC (Clostridioides difficile) was 1 µg/mL (≈ 1.09 µM). For the same compound, the MIC (Streptococcus [20]) was 0.25 µg/mL (≈ 0.273 µM), the MIC [21] was 8 µg/mL (≈ 8.73 µM) and the MIC (Clostridium septicum) was 0.5 µg/mL (≈ 0.546 µM). The MIC (Staphylococcus aureus [22]) was 1 µg/mL (≈ 1.09 µM), the MIC [23] was greater than 128 µg/mL and the MIC (Haemophilus influenzae [24]) was 16 µg/mL (≈ 17.5 µM). It also gave an MIC (Streptococcus pneumoniae [25]) of 0.25 µg/mL (≈ 0.273 µM), an MIC (Haemophilus influenzae [26]) of 16 µg/mL (≈ 17.5 µM) and an MIC (Clostridium perfringens) of 0.25 µg/mL (≈ 0.273 µM). For the same compound, the MIC (Staphylococcus aureus [27]) was 0.5 µg/mL (≈ 0.546 µM), the ED50 (Streptococcus pyogenes [28]) was 0.5 mg/kg and the MIC (Enterococcus faecium) was 2 µg/mL (≈ 2.18 µM). For the same compound, the ED50 (Streptococcus pyogenes [29]) was 1.3 mg/kg, the MIC [30] was 1 µg/mL (≈ 1.09 µM) and the MIC (Fusobacterium) was less than 0.03 µg/mL. For the same compound, the MIC (Streptococcus [31]) was 1 µg/mL (≈ 1.09 µM), the MIC [32] was less than 0.03 µg/mL and the MIC (Haemophilus influenzae [33]) was 16 µg/mL (≈ 17.5 µM). It also gave an MIC (Chlamydia trachomatis) of 0.25 µg/mL (≈ 0.273 µM), an MIC (Staphylococcus aureus [34]) of 1 µg/mL (≈ 1.09 µM) and an MIC (Bacteroides fragilis [35]) of 1 µg/mL (≈ 1.09 µM). For the same compound, the MIC (Streptococcus pyogenes [36]) was 0.25 µg/mL (≈ 0.273 µM), the MIC (Streptococcus [37]) was 1 µg/mL (≈ 1.09 µM) and the MIC [38] was 1 µg/mL (≈ 1.09 µM). The MIC [39] was 16 µg/mL (≈ 17.5 µM).
